Experimental findings from ChEMBL document CHEMBL1138340, “Cannabilactones: a novel class of CB2 selective agonists with peripheral analgesic activity” (J Med Chem, 2007) are described below.

The target of data set [1] is Cannabinoid receptor 1 (Rattus norvegicus, UniProt P20272). Put plainly: Displacement of [3H]CP-55940 from CB1 receptor in rat brain synaptosomes. It is filed as subcellular. A digest of the protocol:
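Test ligand at eight concentrations in DMSO. Incubation 1 h at 30 °C in TME buffer (25 mM Tris, 5 mM MgCl2, 1 mM EDTA) with 0.1% BSA. Nonspecific binding defined with 200 nM CP55,940. Bound ligand separated by rapid filtration and read by scintillation counting. Data from three independent experiments fitted by four-parameter logistic to give IC50, converted to Ki by Cheng–Prusoff.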
A general note: Displacement assays read how much labelled ligand stays bound in the presence of the test substance.

Data set [2] has as its target Cannabinoid receptor 2 (Mus musculus, UniProt P47936). Kind of data set: Displacement of [3H]CP-55940 from CB2 receptor in mouse spleen membranes. The data set is classed as cell membranes, Membrane. A digest of the protocol: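 Competitive displacement of [3H]CP55,940 (3.08 nM) from rat forebrain synaptosomal membranes (CB1) or frozen mouse spleen membranes (CB2), 40–50 µg protein. Test ligand at eight concentrations in DMSO. Incubation 1 h at 30 °C in TME buffer (25 mM Tris, 5 mM MgCl2, 1 mM EDTA) with 0.1% BSA. Nonspecific binding defined with 200 nM CP55,940. Bound ligand separated by rapid filtration and read by scintillation counting. Data from three independent experiments fitted by four-parameter logistic to give IC50, converted to Ki by Cheng–Prusoff.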

Data set [3] can be described thus: Selectivity of mouse CB2 receptor over rat CB1 receptor. Put shortly: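 Ratio of Ki values from [3H]CP55,940 displacement using rat brain synaptosomal membranes (CB1) and mouse spleen membranes (CB2). Both incubated 1 h at 30 °C in TME with 0.1% BSA. IC50 from three independent experiments converted to Ki by Cheng–Prusoff.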
For data set [4], the target named is Cannabinoid receptor 2 (Mus musculus) (UniProt P47936). Kind of data set: Agonist activity at CB2 receptor in mouse spleen membranes at 1 uM after 2 hrs by [35S]GTP-gamma-S binding assay. It is filed as functional, cell membranes. To be noted: Membrane. A digest of the protocol: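 Mouse spleen lysed in a cell disruption bomb, centrifuged at 1000 g then 175000 g, and resuspended in TME with 0.1% BSA. Membranes (24–40 µg) incubated 2 h at 30 °C with test compound at 1 µM, 30 µM GDP and 0.05 nM [35S]GTPγS. Nonspecific binding defined with 10 µM unlabeled GTPγS. Bound label measured after GF/B filtration by scintillation counting. Reported with standard deviations.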
Cannabinoid receptor 2 (Mus musculus), sequence (P47936 whole entry): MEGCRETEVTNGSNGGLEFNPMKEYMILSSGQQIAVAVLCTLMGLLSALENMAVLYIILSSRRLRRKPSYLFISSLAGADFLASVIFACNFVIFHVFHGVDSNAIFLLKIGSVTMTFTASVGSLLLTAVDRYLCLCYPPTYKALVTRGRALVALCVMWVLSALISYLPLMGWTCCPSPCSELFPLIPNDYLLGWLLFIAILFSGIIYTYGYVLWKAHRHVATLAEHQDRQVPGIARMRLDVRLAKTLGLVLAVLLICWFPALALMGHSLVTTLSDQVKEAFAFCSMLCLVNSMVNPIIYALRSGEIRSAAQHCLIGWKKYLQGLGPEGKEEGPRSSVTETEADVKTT
(GTPγS is a poorly hydrolysed GTP analogue; its binding reports G protein activation.)

For data set [5] the target is unchanged. Put plainly: Agonist activity at CB2 receptor in mouse spleen membranes assessed as inhibition of forskolin-stimulated cAMP production. It is filed as functional, cell membranes. The conditions noted are these: Membrane.
Data set [6] concerns Rattus norvegicus. Kind of data set: Antinociceptive activity in sc dosed Sprague-Dawley rat assessed as paw withdrawal latency to radiant heat after 20 mins. The data set is classed as functional. A digest of the protocol:
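Male Sprague–Dawley rats, 200–300 g. Drug in DMSO, 50 µL, injected subcutaneously into the plantar hindpaw 20 min before testing. […] A50 (dose giving 50% MPE) taken from dose–response curves by Tallarida–Murray. n=6 per group, mean ± SEM.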

Data set [7] deals with Rattus norvegicus. Kind of data set: Neurotoxicity in Sprague-Dawley rat assessed as ambulation on rotarod apparatus at 3.3 mg/kg, ip after 15 mins. It is filed as toxicity, organism-based. The arrangement: dose 3.3 mg/kg, route intraperitoneal. The conditions noted are these: in vivo, 0.25 h. A digest of the protocol:
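Rats trained to stay 180 s on a rotarod at 10 rpm. Drug given i.p. at 3.3 mg/kg. Time to fall recorded 15 min after dosing, with a 180 s cutoff; comparison is to vehicle baseline.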

Calls of active or inactive are those of the source.

Cannabinoid receptor 1, sequence (P20272 whole entry): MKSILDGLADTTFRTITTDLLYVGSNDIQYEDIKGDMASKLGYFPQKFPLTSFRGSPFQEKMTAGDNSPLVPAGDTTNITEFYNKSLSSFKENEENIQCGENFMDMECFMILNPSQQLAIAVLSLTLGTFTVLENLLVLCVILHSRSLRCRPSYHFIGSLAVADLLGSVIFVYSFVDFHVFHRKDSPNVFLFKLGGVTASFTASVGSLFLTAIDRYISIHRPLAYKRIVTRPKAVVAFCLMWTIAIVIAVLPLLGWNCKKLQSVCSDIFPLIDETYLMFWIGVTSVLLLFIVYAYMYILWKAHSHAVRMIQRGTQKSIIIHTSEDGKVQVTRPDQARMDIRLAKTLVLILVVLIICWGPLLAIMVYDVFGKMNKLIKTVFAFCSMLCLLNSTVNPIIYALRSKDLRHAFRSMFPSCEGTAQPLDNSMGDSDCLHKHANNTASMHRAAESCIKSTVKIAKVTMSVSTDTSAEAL
Cannabinoid receptor 2, sequence (P47936 whole entry): as the sequence (P47936 whole entry) above

By Ki is commonly meant the equilibrium dissociation constant of an inhibitor or competing ligand from its target. Read a high Ki as a looser hold on the target. Consider `CCCCCCC(C)(C)c1cc(O)c2c(c1)OC(C)(C)c1ccc(OC)cc1-2`, for which the values for the Ki in data set [1] and in data set [2] were 5.4 nM and 5.9 nM, respectively. For the same molecule, the Ratio Ki in data set [3] turned out to be 0.92. The Activity in data set [4] amounted to 42%.

Regarding `CCCCCCC(C)(C)c1cc(O)c2c(c1)OC(C)(C)c1ccc(C)cc1-2`, the Ki was 0.95 nM in data set [1] and 1.1 nM in data set [2]. In data set [3], the Ratio Ki came to 0.86.

For the molecule `CCCCCCC(C)(C)c1cc(O)c2c(c1)oc(=O)c1ccc(C)cc12`, the values for the Ki in data set [1] and in data set [2] were 39 nM and 3.1 nM, respectively.

Take `CCCCCCC(C)(C)c1cc(O)c2c(c1)oc(=O)c1ccc(OC)cc12`: the Ki amounted to 360 nM in data set [1] and 6.7 nM in data set [2]. The Ratio Ki in data set [3] worked out at 54. Besides, the Activity in data set [4] came to 50%. The outcome in data set [5] was Active. In data set [6], the A50 came out at 1.6 mg/kg.

Take `CCCCCCC(C)(C)c1cc(O)c2c(c1)OC(C)(C)c1ccc(O)cc1-2`: in data set [2], the Ki came to 4.8 nM. In addition, the Ratio Ki in data set [3] is 0.54.

Take `CCCCCCC(C)(C)c1cc(O)c2c(c1)oc(=O)c1ccc(O)cc12`: the Ki in data set [1] came to 400 nM; in data set [2] it was 0.82 nM. For the same molecule, in data set [3], the Ratio Ki stood at 490. For the same molecule, the values for the Activity in data set [4] and in data set [7] were 55% and “Non-toxic”, respectively. Besides, the outcome in data set [5] was Active. Moreover, the A50 in data set [6] came to 4.5 mg/kg.

`Cc1c(C(=O)c2cccc3ccccc23)c2cccc3c2n1[C@H](CN1CCOCC1)CO3`: the Activity in data set [4] was 56%.
